The source made the active and inactive calls. The rule behind the calls is not given here.

The subject of data set [1] is 4T1. Briefly: Antitumor activity against mouse 4T1 cells implanted in BALB/c mouse assessed as decrease in tumor MMP9 expression level at 5.7 mg/kg,iv administrated once per week for 4 weeks in presence of compound 5b by western blot assay. The data set is classed as functional, organism-based. In outline: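 Tumour-bearing BALB/c mice (4T1 cells into mammary fat pad) given iv saline vehicle or test agents once weekly for 4 weeks. Tumours excised and probed by western blot for MMP9, MMP2 and NOD1, β-actin as loading control. Bands averaged over five mice per group; representative of two independent experiments.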
Background: Immunoblotting shows a protein as a band on a membrane.

Data set [2] in a line: Toxicity in BALB/c mouse injected with mouse 4T1 cells assessed as body weight loss at 5.7 mg/kg,iv in presence of compound 5b administrated once per week for 4 weeks. The format is organism-based. Conditions: in vivo, 672 h.
In data set [3] the test system is 4T1. Description: Antitumor activity against mouse 4T1 cells xenografted with BALB/c mouse assessed as inhibition of tumor growth at 5.7 mg/kg,iv in presence of compound 5b administrated once per week for 4 weeks. Conditions: 4T1, 672 h. The data set is classed as functional. Put shortly: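 4T1 cells injected into mammary fat pads of BALB/c mice. Dosing iv once per week for 4 weeks, saline vehicle; single-agent arms were given alone or with the peptide component (5b or 6). Endpoints were body weight, tumour volume, tumour weight, lung metastatic nodule count and lung metastasis score. Mean ± SEM, n = 10; ANOVA and Student's t test.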

A short description of data set [4]: Stability in monkey plasma assessed as compound remaining at 1 uM incubated for 6 hrs. Conditions: rhesus monkey. The format is ADME, cell-free, Macaca mulatta.
Data set [5] can be described thus: AUC (0-t) in male rat at 8 mg/kg,iv measured upto 24 hrs. The format is ADME, organism-based. More on the design: time < 24 hrs, dose 8 mg/kg, route iv. Conditions: in vivo. In outline:
(§1)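 Single iv dose: rats 2, 4 or 8 mg/kg by intravenous injection; Beagle dogs 1, 2 or 4 mg/kg by intravenous infusion. Plasma concentration–time data were analysed by sex and pooled. Reported parameters: Cmax, Tmax, AUC0−t, AUC0−∞, MRT0−∞, t1/2, CL, Vss, given as mean ± SD.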

A short description of data set [6]: MRT in mouse plasma implanted with mouse 4T1 cells at 10 mg/kg,iv measured upto 72 hrs. The data set is classed as ADME, organism-based.
The nature of data set [7]: Volume of distribution at steady state in Beagle dog at 2 mg/kg,iv measured upto 24 hrs. The format is ADME, organism-based, Canis lupus familiaris. Conditions: in vivo, read-out: Vdss.
The nature of data set [8]: Half life in mouse tumor implanted with mouse 4T1 cells at 10 mg/kg,iv measured upto 72 hrs. The format is ADME, organism-based, Neoplasm.
Data set [9] is described as follows: Prodrug conversion in mouse plasma implanted with mouse 4T1 cells assessed as Tmax of docetaxel at 4 mg/kg,iv measured upto 72 hrs. The format is ADME, organism-based. Conditions: in vivo.
A short description of data set [10]: Toxicity in Beagle dog assessed as effect on respiratory frequency at 1 to 4 mg/kg,iv. The data set is classed as organism-based, Canis lupus familiaris. Conditions: in vivo, dose 1-4 mg/kg.
Data set [11] in a line: Half life in female rat at 2 mg/kg,iv measured upto 24 hrs. The format is ADME, organism-based. Conditions: in vivo.
Data set [12] can be described thus: Volume of distribution at steady state in male Beagle dog at 2 mg/kg,iv measured upto 24 hrs. The data set is classed as ADME, organism-based, Canis lupus familiaris. Conditions: in vivo, read-out: Vdss.
The subject of data set [13] is 4T1. Briefly: Antitumor activity against mouse 4T1 cells implanted in BALB/c mouse assessed as decrease in IL-1beta mRNA expression in lung at 20 mg/kg,iv administrated qd for 2 days by qRT-PCR analysis. The format is functional, organism-based. Conditions: time 2.0 day. In outline:
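Day 19 after 4T1 implantation, mice randomised into five groups; iv vehicle or 20 mg/kg plus ip C12-iE-DAP (50 μg/mouse) and MDP (100 μg/mouse) once daily for 2 days; killed after 48 h; lung mRNA for MMP8, MMP9, PROK2, S100A8, S100A9 and IL-1β by qPCR; mean ± SEM.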
For orientation: In qPCR the cycle at which signal appears reflects the starting amount.

Data set [14] is described as follows: MRT (0 to infinity) in male rat at 8 mg/kg,iv measured upto 24 hrs. The data set is classed as ADME, organism-based. Conditions: in vivo.
For data set [15], the system named is 4T1. Briefly: Antitumor activity against mouse 4T1 cells implanted in BALB/c mouse assessed as decrease in serum IL-6 level at 5 mg/kg,iv administrated once per week for 4 weeks by ELISA. The data set is classed as functional, organism-based. In outline: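 4T1 fat-pad model in BALB/c mice, iv 5–20 mg/kg once weekly for 4 weeks, with vehicle and naive groups; serum MMP9, TIMP-1, IL-6 and S100A9 measured by mouse ELISA kits.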

Data set [16] in a line: Half life in female Beagle dog at 1 mg/kg,iv measured upto 24 hrs. The format is ADME, organism-based, Canis lupus familiaris. Conditions: in vivo.
Data set [17] in a line: Volume of distribution at steady state in female Beagle dog at 1 mg/kg,iv measured upto 24 hrs. The data set is classed as ADME, organism-based, Canis lupus familiaris. Conditions: in vivo, read-out: Vdss.
Data set [18] is described as follows: AUC (0-t) in rat at 4 mg/kg,iv measured upto 24 hrs. The data set is classed as ADME, organism-based. Set-up: time < 24 hrs, dose 4 mg/kg, route iv. Conditions: in vivo. In outline:
as §1

Data set [19] in a line: Stability in dog plasma assessed as compound remaining at 1 uM incubated for 6 hrs. The format is ADME, cell-free, Canis lupus familiaris.
Data set [20] in a line: Half life in Beagle dog at 4 mg/kg,iv measured upto 24 hrs. The data set is classed as ADME, organism-based, Canis lupus familiaris. Conditions: in vivo.
Data set [21] can be described thus: Plasma protein binding in rat plasma incubated for 4 hrs. The data set is classed as ADME, cell-free. Conditions: read-out: PPB (converted).
Data set [22] in a line: Half life in female Beagle dog at 2 mg/kg,iv measured upto 24 hrs. The data set is classed as ADME, organism-based, Canis lupus familiaris. Conditions: in vivo.
Data set [23] in a line: AUC (0-t) in male Beagle dog at 2 mg/kg,iv measured upto 24 hrs. The data set is classed as ADME, organism-based, Canis lupus familiaris. More on the design: dose 2 mg/kg, time < 24 hrs, route iv. Conditions: in vivo. Put shortly: as §1
The subject of another data set is MCF7. Description: Antiproliferative activity against human MCF7 cells assessed inhibition of cell growth incubated for 72 hrs by SRB assay. The format is functional, cell-based. Conditions: MCF7, 72 h. Background: Sulforhodamine B stains cellular protein and so reports cell mass.
Data set [24] can be described thus: Drug excretion in rat bile at 4 mg/kg,iv measured upto 48 hrs. The format is ADME, organism-based. Conditions: read-out: Drug excretion. In outline:
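Rats were dosed iv. Bile was collected from 0 to 48 h, and cumulative excretion of the unchanged prototype was expressed as a percentage of the dose.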

Data set [25] in a line: AUC (0-t) in female Beagle dog at 1 mg/kg,iv measured upto 24 hrs. More on the design: dose 1 mg/kg, time < 24 hrs, route iv. Conditions: in vivo. The format is ADME, organism-based, Canis lupus familiaris. In outline:
as §1

The nature of data set [26]: AUC (0-infinity) in male Beagle dog at 2 mg/kg,iv measured upto 24 hrs. Conditions: in vivo. More on the design: time < 24 hrs, dose 2 mg/kg, route iv. The format is ADME, organism-based, Canis lupus familiaris. Put shortly:
as §1

A short description of data set [27]: Drug metabolism in rat feces assessed as metabolite docetaxel formation at 4 mg/kg,iv measured after 24 hrs. Conditions: in vivo. The data set is classed as ADME, organism-based.
Data set [28] is described as follows: Cmax in rat at 8 mg/kg,iv measured upto 24 hrs. The format is ADME, organism-based. More on the design: time < 24 hrs, dose 8 mg/kg, route iv. Conditions: in vivo. Put shortly: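 Rats were given a single iv injection at 2, 4 or 8 mg/kg. Plasma parent drug and released docetaxel were followed over time. Cmax, Tmax, AUC, MRT, t1/2, CL and Vss were reported for males, females and all animals combined.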

Data set [29] is described as follows: Toxicity in BALB/c mouse xenografted with mouse 4T1 cells assessed as decrease in body weight at 10 mg/kg,iv administrated once per week for 4 weeks. The data set is classed as organism-based. Conditions: in vivo, 672 h.
In another data set the test system is OVCAR-3. Description: Antiproliferative activity against human OVCAR-3 cells assessed inhibition of cell growth incubated for 72 hrs by SRB assay. The data set is classed as functional, cell-based. Conditions: OVCAR-3, 72 h.
Data set [30] can be described thus: Drug distribution in rat adrenal gland at 4 mg/kg,iv measured by 0.25 hrs. The data set is classed as ADME, organism-based. Conditions: in vivo. In outline:
(§2)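 Rats received 4 mg/kg iv. Parent drug and released docetaxel were assayed in tissues and plasma from the first sampling at 0.25 h to 24 h. The lower limit of quantitation was 200 ng/g.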

Data set [31] is described as follows: Toxicity in Beagle dog assessed as facial swelling at 3 to 18 mg/kg,iv measured upto 24 hrs. The format is organism-based, Canis lupus familiaris. Conditions: in vivo, dose 3-18 mg/kg.
The nature of data set [32]: Drug excretion in rat urine at 4 mg/kg,iv measured upto 72 hrs. The format is ADME, organism-based. Conditions: read-out: Drug excretion.
Data set [33] can be described thus: Drug concentration in rat brain at 4 mg/kg,iv measured after 24 hrs. The format is ADME, organism-based. Conditions: in vivo. In outline:
as §2

Data set [34] is described as follows: Drug metabolism in rat feces assessed as metabolite MDA-205 formation at 4 mg/kg,iv measured after 24 hrs. The data set is classed as ADME, organism-based. Conditions: in vivo.
Data set [35] in a line: Prodrug conversion in mouse tumor implanted with mouse 4T1 cells assessed as half life of docetaxel at 4 mg/kg,iv measured upto 72 hrs. The data set is classed as ADME, organism-based, Neoplasm. Conditions: in vivo.

One may read the inhibition in vivo as the percentage by which the read-out fell short of the control. Regarding `CC(=O)O[C@@]12CO[C@@H]1C[C@H](O)[C@@]1(C)C(=O)[C@H](O)C3=C(C)[C@@H](OC(=O)[C@H](O)[C@@H](NC(=O)OC(C)(C)C)c4ccccc4)C[C@@](O)([C@@H](OC(=O)c4ccccc4)[C@H]21)C3(C)C` [DOCETAXEL ANHYDROUS], in the data set on 4T1 [1], the result was inactive. In addition, in [2], the Activity entry was “Non-Toxic”. Also, the inhibition in vivo at 5.7 mg/kg with 4T1 [3] was found to be 14.4%.
By AUC(0-t) is commonly meant exposure summed from dosing to a finite time, without extrapolation to infinity. The term MRT denotes a mean duration of stay, worked out from the concentration-time curve. The term half-life denotes the time in which the quantity being followed falls by half. A word on the Tmax: it is the time at which the peak concentration occurs. As a reminder, the MRT inf is a mean duration of stay, worked out from the concentration-time curve. What is called IC50 is the concentration that gives 50% inhibition. Usually AUC(0-inf) stands for total exposure, with the tail of the curve extrapolated. In general, Cmax refers to the highest concentration seen after dosing. As for `CC(=O)O[C@@]12CO[C@@H]1C[C@H](O)[C@@]1(C)C(=O)[C@H](O)C3=C(C)[C@@H](OC(=O)[C@H](OC(=O)CCC(=O)NCCCC[C@H](NC(=O)CC[C@@H](NC(=O)[C@H](C)NC(=O)/C=C/c4ccc(F)cc4Cl)C(N)=O)C(=O)O)[C@@H](NC(=O)OC(C)(C)C)c4ccccc4)C[C@@](O)([C@@H](OC(=O)c4ccccc4)[C@H]21)C3(C)C`, the Stability result in data set [4] and in data set [19] was “Stable” each time. Also, the AUC(0-t) at 24 h in data set [5] amounted to 52300 ng·h/mL; in data set [18] it was 16900 ng·h/mL; in [23], 4840 ng·h/mL; in data set [25], 1590 ng·h/mL. In addition, the MRT in [6] stood at 27 min. Further, the Vd in [7] came to 0.083 L/kg; in [12], 0.09 L/kg; in data set [17], 0.204 L/kg. The half-life in [8] was 93.6 min; in data set [11], 6.6 min; in data set [16], 29 min; in data set [20], 35.5 min; in data set [22] it was 30.9 min. In addition, in data set [9], the Tmax came out at 1.8 min. For the same molecule, the Activity result is on record as “Non-Toxic” in data set [10], “Toxic” in data set [29] and “Toxic” in [31]. Besides, the result with 4T1 [13] and in the data set with 4T1 [15] was Active. Moreover, in data set [14], the MRT inf turned out to be 37.9 min. In addition, the fraction unbound at 4 h in [21] is 0.007. Besides, the IC50 in the data set on MCF7 and with OVCAR-3 was 16.3 nM each time. In [24], the dose excreted at 48 h is 82.9%. In data set [26], this molecule had an AUC(0-inf) of 4890 ng·h/mL. Moreover, the Drug metabolism result in [27] and in [34] was “Metabolite_Detected” each time. The peak concentration (Cmax) in [28] turned out to be 62.2 µg/mL. Besides, the Drug uptake entry in data set [30] and in data set [33] was “Active” throughout. In addition, the dose excreted at 72 h in [32] was found to be 9.38%. The t1/2 in data set [35] is 59 h.

The values above are taken from ChEMBL document CHEMBL5252546, “Salutaxel, a Conjugate of Docetaxel and a Muramyl Dipeptide (MDP) Analogue, Acts as Multifunctional Prodrug That Inhibits Tumor Growth and Metastasis” (J Med Chem, 2018).
